The source made the active and inactive calls. No cut-off for these calls is given here.
What was measured:
[1] = Intrinsic clearance in Sprague-Dawley rat liver microsomes by LC/MS method; type: ADME; conditions: read-out: CLH
[2] = Inhibition of rhesus monkey CYP11B1; set-up: species or system Macaca mulatta
Plasma [3] = assay: Free plasma concentration in rhesus monkey at 1 mg/kg, iv measured 90 mins post dose by LC/MS method; type: ADME, organism-based, Macaca mulatta; conditions: in vivo, 1.5 h
Procedure, shortened: (§1)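 Anesthetized rhesus monkeys dosed i.v.; plasma drug concentration measured 90 min postdose. Free (unbound) concentration calculated from total plasma level using the free fraction determined in rhesus plasma.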

Plasma [4] = assay: Free plasma concentration in rhesus monkey at 0.1 mg/kg, iv measured 90 mins post dose by LC/MS method; type: ADME, organism-based, Macaca mulatta; conditions: in vivo, 1.5 h; procedure, shortened: as §1
Cytochrome P450 3A4 = Cytochrome P450 3A4 (Homo sapiens, UniProt P08684); assay: Inhibition of human CYP3A4; type: ADME
Plasma [5] = assay: Fraction unbound in iv dosed rhesus monkey plasma measured 90 mins post dose by LC/MS method; type: ADME, organism-based, Macaca mulatta; conditions: in vivo, 1.5 h
Rhesus monkey [6] = assay: Decrease in aldosterone level in rhesus monkey plasma at 0.3 mg/kg, iv by LC/MS method; type: functional; conditions: Macaca mulatta
Procedure, shortened: (§2)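 Plasma aldosterone and 11-deoxycortisol quantified by LC–MS at time points up to 180 min postdose; AUCs over that period calculated and compared with baseline.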

[7] = Oral bioavailability in rhesus monkey at 2 mg/kg administered through gavage; type: ADME, organism-based, Macaca mulatta; conditions: in vivo
[8] = biological target: T1, Steroid 17-alpha-hydroxylase/17,20 lyase (Homo sapiens, UniProt P05093); assay: Inhibition of human CYP17 expressed in COS7 cells assessed as DHEA level after 3 hrs by EIA assay in presence of 360 nM 17-hydroxypregnenolone; type: cell-based, COS-7
T1 sequence (P05093 whole entry): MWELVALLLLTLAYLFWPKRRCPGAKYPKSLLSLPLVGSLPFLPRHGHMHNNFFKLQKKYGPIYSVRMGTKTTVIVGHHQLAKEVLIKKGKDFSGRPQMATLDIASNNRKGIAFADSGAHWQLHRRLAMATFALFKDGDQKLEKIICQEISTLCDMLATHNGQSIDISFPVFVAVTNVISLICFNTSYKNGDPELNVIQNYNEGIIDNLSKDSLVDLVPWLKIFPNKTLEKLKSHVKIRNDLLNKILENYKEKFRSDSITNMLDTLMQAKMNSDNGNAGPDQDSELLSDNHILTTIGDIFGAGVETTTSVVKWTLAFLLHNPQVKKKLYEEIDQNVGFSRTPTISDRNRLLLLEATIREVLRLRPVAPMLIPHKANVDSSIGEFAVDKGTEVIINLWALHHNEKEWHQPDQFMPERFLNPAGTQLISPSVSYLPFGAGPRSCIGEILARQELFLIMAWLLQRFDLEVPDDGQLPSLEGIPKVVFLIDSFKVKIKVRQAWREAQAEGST

Plasma [9] = assay: Free plasma concentration in rhesus monkey at 0.3 mg/kg, iv measured 90 mins post dose by LC/MS method; type: ADME, organism-based, Macaca mulatta; conditions: in vivo, 1.5 h; procedure, shortened: as §1
Rhesus monkey [10] = assay: Decrease in aldosterone level in iv dosed rhesus monkey plasma by LC/MS method; type: functional, organism-based; conditions: Macaca mulatta; procedure, shortened: as §2
Rhesus monkey [11] = assay: Dose normalized AUC in rhesus monkey at 2 mg/kg administered through gavage; type: ADME, organism-based, Macaca mulatta; conditions: in vivo, po
Plasma [12] = assay: Plasma protein binding in rhesus monkey; type: ADME, cell-free, Macaca mulatta
[13] = Plasma clearance in Sprague-Dawley rat at 2 mg/kg, po administered through gavage by LC/MS/MS method; type: ADME, organism-based
Rhesus monkey [14] = assay: Decrease in aldosterone level in rhesus monkey plasma at 0.1 mg/kg, iv by LC/MS method; type: functional; conditions: Macaca mulatta; procedure, shortened: as §2
[15] = Oral bioavailability in Sprague-Dawley rat at 2 mg/kg administered through gavage; type: ADME, organism-based; conditions: in vivo
[16] = biological target: T2, Cytochrome P450 11B2, mitochondrial (Homo sapiens, UniProt P19099); assay: Inhibition of human CYP11B2 expressed in V79 cells assessed as aldosterone level after 3 hrs by HTRF assay in presence of 125 nM 11-deoxycorticosterone; type: cell-based
T2 sequence (P19099 whole entry): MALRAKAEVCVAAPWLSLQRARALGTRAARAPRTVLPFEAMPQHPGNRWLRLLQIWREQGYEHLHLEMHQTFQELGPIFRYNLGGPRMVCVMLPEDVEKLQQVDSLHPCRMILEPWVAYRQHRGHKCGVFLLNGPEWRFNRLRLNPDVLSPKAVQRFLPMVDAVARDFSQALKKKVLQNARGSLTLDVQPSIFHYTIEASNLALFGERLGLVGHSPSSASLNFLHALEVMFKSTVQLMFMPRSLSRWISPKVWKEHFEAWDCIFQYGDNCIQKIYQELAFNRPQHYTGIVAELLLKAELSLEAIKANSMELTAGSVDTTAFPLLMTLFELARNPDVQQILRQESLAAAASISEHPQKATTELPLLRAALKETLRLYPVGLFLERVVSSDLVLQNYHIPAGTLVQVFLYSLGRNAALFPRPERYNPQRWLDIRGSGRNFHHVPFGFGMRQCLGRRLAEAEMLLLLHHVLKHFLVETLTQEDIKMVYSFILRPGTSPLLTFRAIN

[17] = biological target: T3, Cytochrome P450 11B1, mitochondrial (Homo sapiens, UniProt P15538); assay: Inhibition of human CYP11B1 expressed in V79 cells assessed as cortisol level after 3 hrs by HTRF assay in presence of 250 nM 11-deoxycortisol; type: cell-based
T3 sequence (P15538 whole entry): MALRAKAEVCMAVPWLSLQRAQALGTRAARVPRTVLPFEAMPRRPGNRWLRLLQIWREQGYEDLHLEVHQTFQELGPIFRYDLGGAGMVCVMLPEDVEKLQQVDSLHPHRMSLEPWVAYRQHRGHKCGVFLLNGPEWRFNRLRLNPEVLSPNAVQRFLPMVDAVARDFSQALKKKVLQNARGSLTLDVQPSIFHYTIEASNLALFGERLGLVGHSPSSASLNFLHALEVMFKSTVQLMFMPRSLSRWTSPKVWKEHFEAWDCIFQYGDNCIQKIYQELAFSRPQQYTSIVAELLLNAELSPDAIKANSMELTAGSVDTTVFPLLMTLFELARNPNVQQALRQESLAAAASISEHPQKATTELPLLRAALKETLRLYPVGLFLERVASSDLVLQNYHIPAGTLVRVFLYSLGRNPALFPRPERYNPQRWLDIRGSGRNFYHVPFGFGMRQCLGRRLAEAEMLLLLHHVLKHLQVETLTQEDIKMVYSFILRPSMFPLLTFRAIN

Rhesus monkey [18] = assay: Effect on 11-deoxycortisol level in rhesus monkey plasma upto 1 mg/kg, iv by LC/MS method; type: functional, organism-based; conditions: Macaca mulatta; procedure, shortened: as §2
[19] = Inhibition of rhesus monkey CYP11B2 expressed in V79 cells assessed as aldosterone level after 3 hrs by HTRF assay in presence of 125 nM 11-deoxycorticosterone; type: cell-based; conditions: Macaca mulatta, V79, 3 h
Homo sapiens = species on record: Homo sapiens; assay: Selectivity index, ratio IC50 for human CYP11B1 to IC50 for human CYP11B2
Procedure, shortened: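 Ratio of human CYP11B1 IC50 to human CYP11B2 IC50; each IC50 calculated from n ≥ 2 determinations.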

Rhesus monkey [20] = assay: Decrease in aldosterone level in rhesus monkey plasma at 1 mg/kg, iv by LC/MS method; type: functional; conditions: Macaca mulatta; procedure, shortened: as §2

Chain of Cytochrome P450 3A4 (P08684 whole entry): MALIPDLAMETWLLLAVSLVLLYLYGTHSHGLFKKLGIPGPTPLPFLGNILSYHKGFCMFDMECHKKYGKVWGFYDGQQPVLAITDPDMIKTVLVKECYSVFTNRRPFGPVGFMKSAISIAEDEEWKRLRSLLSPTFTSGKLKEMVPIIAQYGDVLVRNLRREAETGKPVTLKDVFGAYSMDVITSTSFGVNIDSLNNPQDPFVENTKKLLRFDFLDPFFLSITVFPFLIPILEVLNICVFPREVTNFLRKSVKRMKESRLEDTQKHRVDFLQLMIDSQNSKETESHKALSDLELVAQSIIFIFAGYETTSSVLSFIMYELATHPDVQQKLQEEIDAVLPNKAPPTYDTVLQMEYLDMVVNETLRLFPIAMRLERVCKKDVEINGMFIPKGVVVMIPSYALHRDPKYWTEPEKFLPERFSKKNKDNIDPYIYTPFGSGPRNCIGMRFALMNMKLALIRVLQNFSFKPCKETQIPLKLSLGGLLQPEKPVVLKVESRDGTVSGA

Compound: Cc1nnc2n1-c1ccc(-c3cncc([C@](C)(O)C(F)(F)F)c3)cc1CC2
- CLint scaled [1]: < 20 mL/min/kg
- IC50 [2]: 3.48 µM
- Cp(f) (Plasma [3]): 279 nM
- Cp(f) (Plasma [4]): 19 nM
- IC50 (Cytochrome P450 3A4): > 50 µM
- Fu (Plasma [5]): 31%
- inhibition in vivo at 0.3 mg/kg (Rhesus monkey [6]): 71%
- bioavailability [7]: 100%
- IC50 [8]: > 10 µM
- Cp(f) (Plasma [9]): 73 nM
- inhibition (Rhesus monkey [10]): Dose-dependent effect
- AUC (Rhesus monkey [11]): 16.26 µM·kg·h/mg
- PPB (Plasma [12]): 31%
- CL/F [13]: 21 mL/min/kg
- inhibition in vivo at 0.1 mg/kg (Rhesus monkey [14]): 48%
- bioavailability [15]: 87%
- IC50 [16]: 0.064 µM
- IC50 [17]: 4.4 µM
- Activity (Rhesus monkey [18]): inactive
- IC50 [19]: 0.012 µM
- Ratio IC50 (Homo sapiens): 69
- inhibition in vivo at 1 mg/kg (Rhesus monkey [20]): 98%

Source: ChEMBL document CHEMBL3621164, “Discovery of Triazole CYP11B2 Inhibitors with in Vivo Activity in Rhesus Monkeys” (ACS Med Chem Lett, 2015)
